Calls of active or inactive are those of the source. No cut-off for these calls is given here.
Assays:
[1] = target: T1, Transcriptional enhancer factor TEF-3 (Homo sapiens, UniProt Q15561); experiment: Inhibition of CPM binding to N-terminal His6-tagged human TEAD4 (217 to 434 residues) expressed in Escherichia coli BL21-CodonPlus (DE3)-RIPL cells at 12.5 uM preincubated for 10 mins followed by CPM addition and measured after 1 hr by fluorescence assay relative to control; details: time 70.0 min
T1 sequence (Q15561 whole entry, the tested form may be a part): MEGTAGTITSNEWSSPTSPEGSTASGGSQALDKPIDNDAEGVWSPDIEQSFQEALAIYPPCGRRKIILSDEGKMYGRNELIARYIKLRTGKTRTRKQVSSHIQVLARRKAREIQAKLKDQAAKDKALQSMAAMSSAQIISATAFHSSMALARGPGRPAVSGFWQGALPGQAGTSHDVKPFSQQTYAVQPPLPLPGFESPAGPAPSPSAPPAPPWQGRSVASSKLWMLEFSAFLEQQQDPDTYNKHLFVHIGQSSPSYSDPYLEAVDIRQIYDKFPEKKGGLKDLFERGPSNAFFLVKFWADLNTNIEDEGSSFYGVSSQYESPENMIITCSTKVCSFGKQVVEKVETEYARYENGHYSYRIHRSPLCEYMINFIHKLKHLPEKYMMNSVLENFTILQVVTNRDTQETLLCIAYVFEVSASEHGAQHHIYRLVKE

Mus musculus [2] = species on record: Mus musculus; experiment: (§1) Binding affinity to N-terminal His6/MBP-tagged mouse TEAD4 (209 to 427 residues) Cys360Ala mutant expressed in Escherichia coli BL21-CodonPlus (DE3)-RIPL cells assessed as inhibition of protein-FAM-YAP (50 to 100 residues) interaction preincubated for 10 mins followed by FAM YAP addition and measured after 1 hr by fluorescence assay; details: time 70.0 min
Summary of the method: (§2)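 FP competition in PBS pH 7.5 with mTEAD4 Cys360Ser or Cys360Ala mutant: serially diluted compound preincubated 10 min at room temperature with protein, then FAM-YAP50–100 added (final 10 nM FAM / 50 nM protein for each mutant); shaken 1 h at room temperature, FP read at Ex/Em 485/535 nm.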

[3] = target: T1, Transcriptional enhancer factor TEF-3; experiment: as §1, with “His6-tagged human” for “His6/MBP-tagged mouse”, “(217” for “(209”, “434” for “427”, “residues)” for “residues) Cys360Ala mutant”; details: time 70.0 min
Summary of the method: (§3)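 FP competition in PBS pH 7.5: serially diluted compound preincubated 10 min at room temperature with TEAD4 protein, then FAM-YAP50–100 added; shaken 1 h at room temperature, FP read at Ex/Em 485/535 nm. Final FAM/protein: nonacylated hTEAD4 2 nM/5 nM; acylated hTEAD4 3 nM/15 nM. Compound stocks 10 mM in DMSO. IC50 from curve fitting.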

[4] = target: Transcriptional enhancer factor TEF-1 (Homo sapiens, UniProt P28347); experiment: Inhibition of CPM binding to nonacylated N-terminal His6/GST-tagged human TEAD1 (209 to 426 residues) expressed in Escherichia coli BL21-CodonPlus (DE3)-RIPL cells preincubated for 10 mins followed by CPM addition and measured after 1 hr by fluorescence assay
Chain of Transcriptional enhancer factor TEF-1 (P28347 whole entry, the tested form may be a part): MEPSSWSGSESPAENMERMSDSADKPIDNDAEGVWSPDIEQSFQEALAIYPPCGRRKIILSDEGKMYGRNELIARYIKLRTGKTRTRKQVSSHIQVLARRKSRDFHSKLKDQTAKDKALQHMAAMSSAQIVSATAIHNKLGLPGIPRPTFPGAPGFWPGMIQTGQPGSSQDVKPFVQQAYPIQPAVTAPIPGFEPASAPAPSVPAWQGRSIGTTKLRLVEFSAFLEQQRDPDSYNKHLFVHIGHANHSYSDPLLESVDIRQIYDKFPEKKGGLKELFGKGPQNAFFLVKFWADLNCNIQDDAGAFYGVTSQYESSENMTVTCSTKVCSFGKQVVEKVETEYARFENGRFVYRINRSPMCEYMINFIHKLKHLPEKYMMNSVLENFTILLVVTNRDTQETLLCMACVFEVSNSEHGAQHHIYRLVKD

[5] = target: T1, Transcriptional enhancer factor TEF-3; experiment: Binding affinity to nonacylated N-terminal His6-tagged human TEAD4 (217 to 434 residues) expressed in Escherichia coli BL21-CodonPlus (DE3)-RIPL cells at 8 equiv after 1 hr by ESI-MS spectrophotometric analysis
Summary of the method: (§4)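 Whole-protein ESI–MS: 1 μM hTEAD4 incubated 1 h at room temperature with 8 equiv compound in 25 mM HEPES, 150 mM NaCl, pH 6.5; centrifuged, injected via online desalting column to UPLC-MS; masses deconvoluted to detect adducts.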

[6] = target: T1, Transcriptional enhancer factor TEF-3; experiment: Inhibition of CPM binding to nonacylated N-terminal His6-tagged human TEAD4 (217 to 434 residues) expressed in Escherichia coli BL21-CodonPlus (DE3)-RIPL cells assessed as ratio of Kinact to Ki measured after 1 to 24 hrs by fluorescence assay; details: time hrs 1-24
[7] = target: T1, Transcriptional enhancer factor TEF-3; experiment: Binding affinity to nonacylated N-terminal His6-tagged human TEAD4 (217 to 434 residues) expressed in Escherichia coli BL21-CodonPlus (DE3)-RIPL cells assessed as inhibition of protein-FAM-YAP (50 to 100 residues) interaction preincubated for 10 mins followed by FAM YAP addition and measured after 1 hr by fluorescence assay; summary of the method: as §3
[8] = target: T1, Transcriptional enhancer factor TEF-3; experiment: Inhibition of FITC-labeled palmitate tracer binding to N-terminal His6-tagged human TEAD4 (217 to 434 residues) expressed in Escherichia coli BL21-CodonPlus (DE3)-RIPL cells assessed as ratio of Kinact to Ki measured after 1 to 24 hrs by fluorescence assay; details: time hrs 1-24
[9] = target: T1, Transcriptional enhancer factor TEF-3; experiment: Inhibition of FITC-labeled palmitate tracer binding to N-terminal His6-tagged human TEAD4 (217 to 434 residues) expressed in Escherichia coli BL21-CodonPlus (DE3)-RIPL cells preincubated for 10 mins followed by FITC-labeled palmitate tracer addition and measured after 1 hr by fluorescence assay
Summary of the method: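 FP competition in 25 mM HEPES, 150 mM NaCl, pH 6.5: serially diluted compound preincubated 10 min at room temperature with nonacylated hTEAD4, then FITC-palmitate tracer added (final 50 nM protein, 10 nM tracer); shaken 1 h at room temperature, FP at Ex/Em 485/535 nm. Tracer Kd from saturation binding.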

[10] = target: T1, Transcriptional enhancer factor TEF-3; experiment: Reversible inhibition of CPM binding to nonacylated N-terminal His6-tagged human TEAD4 (217 to 434 residues) expressed in Escherichia coli BL21-CodonPlus (DE3)-RIPL cells measured after 1 to 24 hrs by fluorescence assay
[11] = target: T1, Transcriptional enhancer factor TEF-3; experiment: Binding affinity to nonacylated N-terminal His6-tagged human TEAD4 (217 to 434 residues) expressed in Escherichia coli BL21-CodonPlus (DE3)-RIPL cells assessed as melting temperature at 80 uM after 10 mins by SYPRO orange dye-based differential scanning fluorimetry method (reference value: 41 degreeC)
[12] = target: Transcriptional enhancer factor TEF-3 (Mus musculus) (UniProt Q62296); experiment: Binding affinity to nonacylated mouse TEAD4 assessed as line broadening at Phe408 residue at 0.5 mM by 1H-15N HSQC spectra analysis
Chain of Transcriptional enhancer factor TEF-3 (Mus musculus) (Q62296 whole entry, the tested form may be a part): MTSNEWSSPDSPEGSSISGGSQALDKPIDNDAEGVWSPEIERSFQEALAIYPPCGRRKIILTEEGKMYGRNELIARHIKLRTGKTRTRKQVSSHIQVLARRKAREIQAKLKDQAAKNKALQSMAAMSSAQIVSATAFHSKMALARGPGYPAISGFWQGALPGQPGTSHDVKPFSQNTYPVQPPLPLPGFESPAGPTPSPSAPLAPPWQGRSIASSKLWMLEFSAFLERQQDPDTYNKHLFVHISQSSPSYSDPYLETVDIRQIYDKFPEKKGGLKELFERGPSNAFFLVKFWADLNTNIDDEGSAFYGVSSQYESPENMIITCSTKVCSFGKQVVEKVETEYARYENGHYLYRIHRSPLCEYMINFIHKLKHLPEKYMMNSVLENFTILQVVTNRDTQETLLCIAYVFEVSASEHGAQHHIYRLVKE
Summary of the method: (§5)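 1H–15N HSQC of 13C/15N-labeled mTEAD4, deacylated with hydroxylamine; spectra with DMSO or compound (0.5 mM) recorded at 37 °C on a 600 MHz cryoprobe instrument in 20 mM HEPES pH 7.3, 150 mM NaCl, 1 mM DTT; spectra overlaid.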

[13] = target: T1, Transcriptional enhancer factor TEF-3; experiment: Binding affinity to TEAD4 in human HCT-116 cells assessed as change in melting temperature at 50 uM after 10 mins by […]; format: cell-based
Summary of the method: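 CETSA in HCT116 lysates (PBS, 0.04% NP-40, freeze–thaw lysis, 100,000g clearing; 1 mg/mL protein): compound at 50 μM or DMSO for 10 min at room temperature, aliquots heated across a temperature range, recentrifuged 100,000g at 4 °C for 25 min. Soluble TEAD4 detected by immunoblot with anti-TEAD4 antibody; melting temperature from turning point of fitted curves.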

[14] = target: T1, Transcriptional enhancer factor TEF-3; experiment: Inhibition of CPM binding to N-terminal His6-tagged human TEAD4 (217 to 434 residues) expressed in Escherichia coli BL21-CodonPlus (DE3)-RIPL cells preincubated for 10 mins followed by CPM addition and measured after 1 hr by fluorescence assay; details: read-out: IC50(app)
Mus musculus [15] = species on record: Mus musculus; experiment: Binding affinity to N-terminal His6-tagged mouse TEAD4 Cys360Ser mutant assessed as inhibition of protein-FAM-YAP (50 to 100 residues) interaction preincubated for 10 mins followed by FAM YAP addition and measured after 1 hr by fluorescence assay; details: time 70.0 min; summary of the method: as §2
[16] = target: T1, Transcriptional enhancer factor TEF-3; experiment: Inhibition of TEAD4 in HEK293 cells assessed as reduction in ANKRD1 mRNA expression at 1 uM measured after 6 hrs by SYBR green dye based RT-PCR analysis relative to control; format: cell-based
Summary of the method: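 HEK293 cells treated with DMSO or compound for 6 h; ANKRD1 mRNA measured by RT-qPCR relative to the DMSO control.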

[17] = target: Transcriptional enhancer factor TEF-3 (Mus musculus) (UniProt Q62296); experiment: Binding affinity to nonacylated mouse TEAD4 assessed as line broadening at Phe386 residue at 0.5 mM by 1H-15N HSQC spectra analysis; summary of the method: as §5
[18] = target: T1, Transcriptional enhancer factor TEF-3; experiment: Binding affinity to acylated N-terminal His6-tagged human TEAD4 (217 to 434 residues) expressed in Escherichia coli BL21-CodonPlus (DE3)-RIPL cells assessed as covalent adduct formation at 8 equiv after 1 hr by ESI-MS spectrophotometric analysis; summary of the method: as §4

- inhibition [1]: > 50%
- inhibition [3]: inactive
- IC50 [4]: 2.6 µM
- Activity [5]: Active
- Ratio [6]: 8.3
- IC50 [7]: 0.07 µM
- Ratio [8]: 4
- IC50 [9]: 0.2 µM
- Ki [10]: 2.6 µM
- Tm [11]: 36 °C
- Activity [12]: Active
- ΔTm [13]: 3.3 °C
- IC50 [14]: 2.3 µM
- inhibition (Mus musculus [15]): inactive
- inhibition [16]: 90%
- Activity [17]: Active
- Activity [18]: inactive
Structure (SMILES): O=c1cc(CO)oc(C(Nc2ccccc2)c2ccccc2)c1O (stereo not drawn)
- inhibition (Mus musculus [2]): inactive

— ChEMBL document CHEMBL4665803, “Discovery of Covalent Inhibitors Targeting the Transcriptional Enhanced Associate Domain Central Pocket” (J Med Chem, 2020)
